Calls of active or inactive are those of the source. The rule behind the calls is not given here.
Experiments:
Coagulation factor XI [1] = biological target: T1, Coagulation factor XI (Homo sapiens, UniProt P03951); experiment: Competitive inhibition of human coagulation factor 11a using S-2366 as substrate
Method in brief: (§1)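 Ki values were calculated from the IC50 values measured in the enzyme screening assays.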

Homo sapiens = organism: Homo sapiens; experiment: Selectivity ratio of IC50 for human thrombin to IC50 for human APC
Prothrombin [2] = biological target: T2, Prothrombin (Homo sapiens, UniProt P00734); experiment: Competitive inhibition of human thrombin using S-2366 as substrate; method in brief: as §1
[3] = biological target: T3, Vitamin K-dependent protein C (Homo sapiens, UniProt P04070); experiment: Competitive inhibition of human APC using S-2366 as substrate; method in brief: as §1
Coagulation factor XI [4] = biological target: T1, Coagulation factor XI; experiment: Inhibition of human coagulation factor 11a using S-2366 as substrate preincubated for 300 seconds followed by substrate addition measured after 40 mins by spectrophotometric analysis
[5] = biological target: T3, Vitamin K-dependent protein C; experiment: Inhibition of human APC using S-2366 as substrate preincubated for 300 seconds followed by substrate addition measured after 40 mins by spectrophotometric analysis
Prothrombin [6] = biological target: T2, Prothrombin; experiment: Inhibition of human thrombin using S-2366 as substrate preincubated for 300 seconds followed by substrate addition measured after 40 mins by spectrophotometric analysis
Coagulation factor VII [7] = biological target: T4, Coagulation factor VII (Homo sapiens, UniProt P08709); experiment: Inhibition of human coagulation factor 7a using spectrozyme as substrate preincubated for 300 seconds followed by substrate addition measured after 40 mins by spectrophotometric analysis in presence of tissue factor
T4 sequence (P08709 whole entry): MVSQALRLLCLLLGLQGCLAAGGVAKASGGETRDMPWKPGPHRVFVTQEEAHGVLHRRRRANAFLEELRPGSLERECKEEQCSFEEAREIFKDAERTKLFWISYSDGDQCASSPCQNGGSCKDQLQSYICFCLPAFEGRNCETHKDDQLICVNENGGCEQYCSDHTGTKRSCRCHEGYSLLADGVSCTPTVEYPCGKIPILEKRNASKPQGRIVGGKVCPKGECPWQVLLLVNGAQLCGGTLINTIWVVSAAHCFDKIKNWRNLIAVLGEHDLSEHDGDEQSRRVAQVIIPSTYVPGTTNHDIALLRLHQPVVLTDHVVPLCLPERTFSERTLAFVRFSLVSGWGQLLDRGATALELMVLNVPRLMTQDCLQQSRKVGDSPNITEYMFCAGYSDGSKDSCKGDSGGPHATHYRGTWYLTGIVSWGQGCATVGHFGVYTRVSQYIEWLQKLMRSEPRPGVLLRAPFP

Coagulation factor X [8] = biological target: T5, Coagulation factor X (Homo sapiens, UniProt P00742); experiment: Inhibition of human coagulation factor 10a using S-2765 as substrate preincubated for 300 seconds followed by substrate addition measured after 40 mins by spectrophotometric analysis
Coagulation factor X [9] = biological target: T5, Coagulation factor X; experiment: Competitive inhibition of human coagulation factor 10a using S-2765 as substrate; method in brief: as §1
Plasma [10] = experiment: Antifibrinolytic activity in human citrated plasma assessed as prolongation of clot-lysis time at 101 uM by spectrophotometric analysis; assay type: functional, cell-free
Method in brief: (§2)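 Citrated plasma from healthy volunteers. Tissue plasminogen activator was added to start plasmin generation, and clot-lysis time was recorded with test compound present (n = 2).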

[11] = biological target: Coagulation factor IX (Homo sapiens) (UniProt P00740); experiment: Inhibition of coagulation factor 9a (unknown origin)-mediated hydrolysis of Z-D-Arg-Gly-Arg-pNA at 100 uM relative to control
Coagulation factor VII [12] = biological target: T4, Coagulation factor VII; experiment: Competitive inhibition of human coagulation factor 7a using spectrozyme as substrate; method in brief: as §1
[13] = Lipophilicity, log D of the compound at pH 7.4 by chromatographic method; assay type: physicochemical; details: buffer
Plasma [14] = experiment: Antifibrinolytic activity in human citrated plasma assessed as prolongation of clot-lysis time at 28 uM by spectrophotometric analysis; assay type: functional, cell-free; method in brief: as §2

| Structure (SMILES) | Ki (Coagulation factor XI [1]) [µM] | Ratio IC50 (Homo sapiens) | Ki (Prothrombin [2]) [µM] | Ki [3] [µM] | IC50 (Coagulation factor XI [4]) [µM] | IC50 [5] [µM] | IC50 (Prothrombin [6]) [µM] | IC50 (Coagulation factor VII [7]) [µM] | IC50 (Coagulation factor X [8]) [µM] | Ki (Coagulation factor X [9]) [µM] | Activity (Plasma [10]) | inhibition [11] | Ki (Coagulation factor VII [12]) [µM] | chromatographic logD [13] | Activity (Plasma [14]) |
| --- | --- | --- | --- | --- | --- | --- | --- | --- | --- | --- | --- | --- | --- | --- | --- |
| N=C(N)NCCC[C@H](NC(=O)[C@@H](CC1CCCCC1)NCCC(=O)O)C(=O)NCc1ccc(C(=N)N)cc1 | > 19 | 1.8 | 3 | 0.8 | > 44 | 2.8 | 5.2 | – | – | – | – | – | – | – | – |
| N=C(N)c1ccc(CNC(=O)[C@H](CC2CCCN2)NC(=O)[C@@H](CC2CCCCC2)NCC(=O)O)cc1 (mixture of isomers) | – | 1.3 | 4 | 1.6 | – | 5.6 | 7 | – | – | – | – | – | – | – | – |
| N=C(N)c1ccc(CNC(=O)[C@@H]2CCN2C(=O)[C@H](NCC(=O)O)C2CCCCC2)cc1 | – | – | – | – | 20 | 1.3 | – | 3.3 | 21 | – | – | – | – | – | – |
| N=C(N)c1ccc(CNC(=O)C2(NC(=O)[C@H](NCC(=O)O)C3CCCCC3)Cc3ccccc3C2)cc1 | > 19 | 21 | 19 | 0.5 | > 44 | 1.7 | 36 | 8.9 | 48 | 16 | Active | 40% | 7 | 0.93 | – |
| N=C(N)c1ccc(CNC(=O)[C@@H](NC(=O)[C@@H](CC2CCCCC2)NCC(=O)O)C2CCNCC2)cc1 | > 19 | 8.4 | 14 | 0.9 | > 44 | 3.1 | 26 | – | – | – | – | – | – | – | – |
| N=C(N)c1ccc(CNC(=O)[C@H](Cc2ccc3ccccc3c2)NC(=O)[C@@H](CC2CCCCC2)NCC(=O)O)cc1 | – | 5.3 | 3 | 0.3 | – | 0.98 | 5.2 | – | – | – | – | – | – | – | – |
| N=C(N)NCCC[C@H](NC(=O)[C@@H](CC1CCCCC1)NCC(=O)O)C(=O)NCc1ccc(C(=N)N)cc1 | – | 2.8 | 1 | 0.1 | – | 0.47 | 1.3 | – | – | – | – | – | – | – | – |
| N=C(N)c1ccc(CNC(=O)[C@H](Cc2ccc(N)cc2)NC(=O)[C@@H](CC2CCCCC2)NCC(=O)O)cc1 | 0.3 | 6.9 | 0.5 | 0.04 | 0.58 | 0.13 | 0.9 | – | > 44 | > 15 | – | – | – | – | – |
| N=C(N)c1ccc(CNC(=O)[C@@H](CC2CCCN2)NC(=O)[C@@H](CC2CCCCC2)NCC(=O)O)cc1 (mixture of isomers) | – | 1 | – | – | – | > 44 | > 44 | – | – | – | – | – | – | – | – |
| N=C(N)c1ccc(CNC(=O)[C@H](Cc2cccc3ccccc23)NC(=O)[C@@H](CC2CCCCC2)NCC(=O)O)cc1 | – | 11 | 6 | 0.3 | – | 1.1 | 12 | – | – | – | – | – | – | 1.97 | – |
| N=C(N)c1ccc(CNC(=O)C(Cc2ccc(CN)cc2)NC(=O)[C@@H](CC2CCCCC2)NCC(=O)O)cc1 (mixture of isomers) | 19 | 3.3 | 2 | 0.3 | 43 | 1.1 | 3.7 | – | 42 | 14 | – | – | – | – | – |
| N#Cc1ccc(CC(NC(=O)[C@@H](CC2CCCCC2)NCC(=O)O)C(=O)NCc2ccc(C(=N)N)cc2)cc1 (mixture of isomers) | – | 5.4 | 2 | 1.1 | – | 3.8 | 3.8 | – | – | – | – | – | – | – | – |
| N=C(N)c1ccc(CNC(=O)C(CCC2CCNCC2)NC(=O)[C@@H](NCC(=O)O)C2CCCCC2)cc1 (mixture of isomers) | – | 1 | – | – | – | > 44 | > 44 | – | – | – | – | – | – | – | – |
| N=C(N)c1ccc(CNC(=O)[C@H](Cc2ccccc2)NC(=O)[C@@H](CC2CCCCC2)NCC(=O)O)cc1 | – | 9.1 | 3 | 0.2 | – | 0.67 | 6.1 | – | – | – | – | – | – | – | – |
| N=C(N)c1ccc(CNC(=O)[C@H](Cc2ccc(O)cc2)NC(=O)[C@@H](CC2CCCCC2)NCC(=O)O)cc1 | 0.8 | 15 | 2 | 0.1 | 1.9 | 0.26 | 3.9 | – | 23 | 8 | – | – | – | 0.02 | – |
| N=C(N)c1ccc(CNC(=O)C(CCC2CCNCC2)NC(=O)[C@H](N)CC2CCCCC2)cc1 (mixture of isomers) | – | 8.9 | 15 | 0.9 | – | 3.1 | 28 | – | – | – | – | – | – | – | – |
| N=C(N)NCCC[C@H](NC(=O)[C@H](N)C1CCCCC1)C(=O)NCc1ccc(C(=N)N)cc1 | – | 1.2 | 1 | 0.5 | – | 1.6 | 1.9 | – | – | – | – | – | – | – | – |
| N=C(N)c1ccc(CNC(=O)C(CC2CCNCC2)NC(=O)[C@@H](CC2CCCCC2)NCC(=O)O)cc1 (mixture of isomers) | – | 9.1 | 6 | 0.4 | – | 1.3 | 12 | – | – | – | – | – | – | – | – |
| N=C(N)c1ccc(CNC(=O)C(CCC2CCNCC2)NC(=O)[C@@H](CC2CCCCC2)NCC(=O)O)cc1 (mixture of isomers) | > 19 | 23 | 12 | 0.3 | > 44 | 0.92 | 22 | > 133 | > 130 | > 43 | – | inactive | > 100 | < 0 | Active |
